Measured values published in ChEMBL document CHEMBL2093137, “WHO-TDR NTD Screening”.
Converted amounts (≈) assume the structure as drawn.

Key:
Brugia malayi [1] = assay: (§1) WHO-TDR: Lymphatic Filariasis; assay type: functional; parameters: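 tested at 10 µM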
In short: (§2)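 The screening set was a 10,000-compound diverse library from Life Chemicals, filtered for drug-likeness and for reactive groups. It was run against Brugia malayi microfilariae as whole organisms, using previously published standard procedures. Reference drugs acted as positive controls, and activity is reported both as percent inhibition and as IC50.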

Onchocerca lienalis = assay: WHO-TDR: Onchocerciasis; assay type: functional; parameters: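 at 12.5 µM on microfilariae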
In short: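 Percent inhibition and IC50 describe activity against microfilariae of Onchocerca ochengi or Onchocerca lienalis, used as animal-pathogen substitutes for the human parasite. The compounds tested made up a 10,000-member diverse library from Life Chemicals.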

Plasmodium falciparum K1 = assay: WHO-TDR: Malaria; assay type: functional, organism-based, Homo sapiens; conditions: Erythrocyte
In short: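 Values are IC50 figures for antiplasmodial potency. They come from a whole-organism screen of 10,000 diverse Life Chemicals compounds against Plasmodium falciparum K1 growing inside human red blood cells, run by previously published standard procedures.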

Trypanosoma cruzi = assay: WHO-TDR: Chagas disease; assay type: functional, organism-based, Homo sapiens; conditions: MRC5
In short: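 Whole-organism screen of a 10,000-compound diverse library from Life Chemicals, filtered for drug-likeness and reactive groups, against intracellular amastigotes of Trypanosoma cruzi Tulahuen CL2 beta-galactosidase strain grown in MRC-5SV2 human lung fibroblast host cells. The assay followed previously published standard procedures, with a reference drug as positive control. Antiparasitic potency is reported as IC50.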

[2] = tested on: Trypanosoma brucei brucei; assay: WHO-TDR: Human African Trypanosomiasis (HAT); assay type: functional, organism-based; conditions: Squib-427
In short: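 Values are IC50 figures for antiparasitic potency. They come from a whole-organism screen of 10,000 diverse Life Chemicals compounds against bloodstream-form Trypanosoma brucei (Squib 427 strain).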

Brugia malayi [3] = assay: as §1; assay type: functional; parameters: concentration or dose not given beside the values; in short: as §2; remark: listed apart in the source
[4] = WHO-TDR: Cytotoxicity; assay type: toxicity, cell-based; conditions: human, MRC5 cells
Schistosoma mansoni [5] = assay: (§3) WHO-TDR: Schistosomiasis; assay type: functional; parameters: concentration or dose not given beside the values
In short: (§4)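 Percent inhibition and IC50 describe activity against whole Schistosoma mansoni worms of the Puerto Rican strain, tested as larvae and/or adults. The compounds screened were a diverse set of 10,000 from Life Chemicals, filtered for drug-likeness and reactive groups. Testing followed previously published standard procedures, with a reference drug as positive control.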

Leishmania infantum = assay: WHO-TDR: Leishmaniasis; assay type: functional, organism-based, Mus musculus; conditions: Macrophage
In short: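 Values are IC50 figures for antiparasitic potency. They come from a whole-organism screen of a 10,000-compound diverse Life Chemicals library against Leishmania infantum MHOM/MA(BE)/67 amastigotes inside murine peritoneal macrophage host cells.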

Brugia malayi [6] = assay: as §1; assay type: functional, organism-based; in short: as §2
Brugia malayi [7] = assay: as §1; assay type: functional, organism-based; in short: as §2; remark: listed apart in the source
Schistosoma mansoni [8] = assay: as §3; assay type: functional, organism-based; in short: as §4

SMILES | % Inhibition (Brugia malayi [1]) | % Inhibition (Onchocerca lienalis) | IC50 (Plasmodium falciparum K1) | IC50 (Trypanosoma cruzi) | IC50 [2] | % Inhibition (Brugia malayi [3]) | IC50 [4] | % Inhibition (Schistosoma mansoni [5]) | IC50 (Leishmania infantum) | IC50 (Brugia malayi [6]) | IC50 (Brugia malayi [7]) | IC50 (Schistosoma mansoni [8])
COc1ccc(C(=O)C[n+]2cc(-c3ccc(OC)cc3)n3c2CCCCC3)cc1 | 99% | 0% | 0.505 µg/mL | < 0.141 µg/mL | 3.73 µg/mL | 50% | 0.572 µg/mL | 50% | 4.58 µg/mL | 2.99 µM | – | –
Cc1cccc(-n2nc3c(c2NC(=O)Nc2cccc(Cl)c2)CSC3)c1 | 100% | 33.34% | > 11.5 µg/mL | 9.48 µg/mL (≈ 24.6 µM) | > 11.5 µg/mL | 100% | > 11.5 µg/mL | 25% | 3.74 µg/mL (≈ 9.71 µM) | 0.26 µM | 1.77 µM | –
COC(=O)c1c(NC(=O)c2cc3ccccc3oc2=O)sc2c1CCN(Cc1ccccc1)C2 | 100% | 0% | > 15.3 µg/mL | 0.637 µg/mL (≈ 1.34 µM) | > 15.3 µg/mL | 100% | 8.92 µg/mL (≈ 18.8 µM) | 0% | 4.96 µg/mL (≈ 10.5 µM) | 2.97 µM | – | –
Cc1ccc(S(=O)(=O)Nc2ccccc2C(=O)Nc2nc3c(s2)Cc2ccccc2-3)cc1 | 100% | 0% | > 13.8 µg/mL | 4.98 µg/mL (≈ 10.8 µM) | 3.6 µg/mL (≈ 7.79 µM) | 25% | 2.51 µg/mL (≈ 5.44 µM) | 0% | 4.48 µg/mL (≈ 9.71 µM) | 1.18 µM | – | –
O=C(Nc1nnc(S)s1)c1cc(Br)ccc1Cl | 100% | 0% | > 10.5 µg/mL | > 10.5 µg/mL | > 10.5 µg/mL | 0% | > 10.5 µg/mL | 0% | > 10.5 µg/mL | 0.853 µM | – | –
CCOC(=O)c1ccc(NC(=O)CSc2nnc(NC(=O)C34CC5CC(CC(C5)C3)C4)s2)cc1 | 100% | 40% | > 15 µg/mL | > 15 µg/mL | > 15 µg/mL | 100% | > 15 µg/mL | 0% | > 15 µg/mL | 7.07 µM | 5.95 µM | –
COc1cc(C)c(Cl)cc1S(=O)(=O)Nc1ccc(Nc2nc(C)cc(N3CCOCC3)n2)cc1 | – | 46.7% | > 15.1 µg/mL | > 15.1 µg/mL | > 15.1 µg/mL | – | > 15.1 µg/mL | 100% | > 15.1 µg/mL | – | – | 5.1 µM
CN(C)CCCN(C(=O)/C=C/c1ccccc1Cl)c1nc2cc3c(cc2s1)OCO3 | – | 0% | 1.44 µg/mL (≈ 3.25 µM) | 0.408 µg/mL (≈ 0.919 µM) | 0.428 µg/mL (≈ 0.964 µM) | – | 0.462 µg/mL (≈ 1.04 µM) | 100% | 0.467 µg/mL (≈ 1.05 µM) | – | – | 4.3 µM
CCc1ccc(NC(=O)c2oc3ccccc3c2NC(=O)Cc2cccs2)cc1 | – | 0% | > 12.1 µg/mL | > 12.1 µg/mL | > 12.1 µg/mL | – | > 12.1 µg/mL | 100% | > 12.1 µg/mL | – | – | 6.5 µM
CCSc1nnc(NC(=O)CSc2nncc(=O)[nH]2)s1 | – | 0% | > 9.91 µg/mL | 3.09 µg/mL (≈ 9.35 µM) | 3.13 µg/mL (≈ 9.49 µM) | – | 1.95 µg/mL (≈ 5.92 µM) | 100% | 3.21 µg/mL (≈ 9.71 µM) | – | – | 5.2 µM
O=C(CSc1nncc(=O)[nH]1)Nc1cc(C(F)(F)F)ccc1Cl | – | 0% | > 10.9 µg/mL | > 10.9 µg/mL | > 10.9 µg/mL | – | > 10.9 µg/mL | 100% | > 10.9 µg/mL | – | – | 6.3 µM
COc1cc(OC)cc(C(=O)N(CCCN(C)C)c2nc3c(C)c(C)ccc3s2)c1 | – | 0% | 1.13 µg/mL (≈ 2.64 µM) | 4.66 µg/mL (≈ 10.9 µM) | 0.456 µg/mL (≈ 1.07 µM) | – | 2.84 µg/mL (≈ 6.64 µM) | 100% | 4.51 µg/mL (≈ 10.5 µM) | – | – | 5.7 µM
CCOc1ccc(NC(=O)CSc2nncc(O)n2)cc1 | – | 0% | 0.566 µg/mL (≈ 1.85 µM) | 3.3 µg/mL (≈ 10.8 µM) | 2.53 µg/mL (≈ 8.27 µM) | – | 3.01 µg/mL (≈ 9.83 µM) | 100% | > 9.19 µg/mL | – | – | 5.8 µM
CCOc1ccc(C(=O)Nc2ccc(Nc3nc(C)cc(N(CC)CC)n3)cc2)cc1OCC | – | 20% | 0.51 µg/mL (≈ 1.1 µM) | 0.428 µg/mL (≈ 0.922 µM) | 4.4 µg/mL (≈ 9.49 µM) | – | 3.94 µg/mL (≈ 8.5 µM) | 100% | 4.5 µg/mL (≈ 9.71 µM) | – | – | 8.3 µM
COC(=O)c1sc(-c2ccccc2)cc1NC(=O)CCS(=O)(=O)c1ccccc1 | – | 13.3% | > 9.7 µg/mL | > 9.7 µg/mL | > 9.7 µg/mL | – | > 9.7 µg/mL | 100% | > 9.7 µg/mL | – | – | 8.2 µM
CCN(CC)c1cc(C)nc(Nc2ccc(NC(=O)c3c(F)cccc3F)cc2)n1 | – | -1% | 0.77 µg/mL (≈ 1.87 µM) | 0.26 µg/mL (≈ 0.632 µM) | 3.63 µg/mL (≈ 8.81 µM) | – | 2.86 µg/mL (≈ 6.95 µM) | 100% | 3.9 µg/mL (≈ 9.49 µM) | – | – | 7.4 µM
CN(CC1CCCO1)S(=O)(=O)c1ccc(C(=O)Nc2cccc(-c3nc4ccccc4o3)c2)cc1 (centres undefined) | – | 13.3% | > 8.86 µg/mL | > 8.86 µg/mL | 4.38 µg/mL (≈ 8.92 µM) | – | > 8.86 µg/mL | 100% | 4.66 µg/mL (≈ 9.49 µM) | – | – | 7.4 µM
O=C(CSc1nncc(=O)[nH]1)Nc1ccc(Br)cc1 | – | 0% | 0.966 µg/mL (≈ 2.83 µM) | 2.82 µg/mL (≈ 8.26 µM) | 3.24 µg/mL (≈ 9.49 µM) | – | 1.76 µg/mL (≈ 5.15 µM) | 100% | > 10.2 µg/mL | – | – | 5.2 µM
Cc1ccc(NC(=O)c2oc3ccccc3c2NC(=O)CC(c2ccccc2)c2ccccc2)cc1C | – | 0% | > 14.7 µg/mL | > 14.7 µg/mL | > 14.7 µg/mL | – | > 14.7 µg/mL | 100% | 4.75 µg/mL (≈ 9.71 µM) | – | – | 6.7 µM
Cc1nc(-c2ccccc2)sc1C(=O)Nc1cccc(-c2cn3c(n2)SCC3)c1 | – | 0% | 10.4 µg/mL (≈ 24.8 µM) | 10.5 µg/mL (≈ 25 µM) | > 12.6 µg/mL | – | 8.81 µg/mL (≈ 21.1 µM) | 100% | 4.07 µg/mL (≈ 9.71 µM) | – | – | 2.7 µM
